# Experimental data taken from PMC2865690 (ChemMedChem, 2009).
# Key:
# [1] = cited from earlier work
# mGluR5 [2] = assay: mGluR5 potentiation; type: cell-based; conditions: read-out: Potentiator EC50; at an EC20 concentration of glutamate; average of at least three determinations
# Method in brief: (§1)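 Calcium fluorescence recorded continuously on mGluR5. Test compound added alone at t = 4 s, then an EC20 concentration of glutamate added 140 s later. Agonism is read from the response to compound alone; potentiation from the response to EC20 glutamate. Full concentration-response curves, up to 30 μM, give EC50s.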
# mGluR5 [3] = assay: Fold-shift assay of the glutamate concentration-response curve; type: cell-based; conditions: 1 μM compound; leftward shift
# mGluR5 [4] = assay: mGluR5 allosteric agonist activity, compound alone without glutamate; type: cell-based
# Method in brief: as §1
smiles,measurement,setting,value
N#Cc1cccc(C(=O)Nc2cc(-c3ccccc3)nn2-c2ccccc2)c1 [CDPPB],Solubility in most vehicles,[1],poor solubility
O=C(c1ccc(F)cc1)N1CCCC(c2nc(-c3ccc(F)cc3)no2)C1 (stereo not drawn) [16a],EC50,mGluR5 [2],1680 ± 3620 nM
O=C(c1ccc(F)cc1)N1CCC[C@H](c2nc(-c3ccc(F)cc3)no2)C1 [ADX-47273],Fold shift of the glutamate CRC,mGluR5 [3],9 fold
same,Allosteric agonist % Glu Max,mGluR5 [4],65%
same,EC50,"mGluR5 [4]; read-out: Allosteric agonist EC50, absence of an EC20 of glutamate",9500 nM
same,EC50,mGluR5 [2],168 ± 28 nM
